Experimental findings from the RNAGym collection of RNA variant scans (doi:10.1126/science.aae0568) are described below.

The chains are these.
B1: tRNA (parent)
chain: GUUCCGUUGGCGUAAUGGUAACGCGUCUCCCUCCUAAGGAGAAGACUGCGGGUUCGAGUCCCGUACGGAACG

Fewer inactive variants are shown than the library holds.

The data set covers variants of B1. The experiment in a line: yeast fitness relative to wild type (ratio to wild type); higher = fitter; tRNA-Arg(CCU), competitive growth, 37 C, YPD. In a few lines:
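Gene amplicons from the start population and from each of six end populations were read by 100-nucleotide paired-end sequencing. Those end populations came from pooled Saccharomyces cerevisiae strains carrying tRNA-Arg(CCU) gene variants at the native locus, competed in YPD at 37°C for 24 hours. Fitness relative to wild type was worked out from changes in genotype frequencies. Genotypes needed ≥ 100 starting reads, and estimates < 0.5 were set to 0.5.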
As to U2C C11U G25U C29U G39A, the yeast fitness is no more than 0.5.
In the case of U2C A57U G67C, the yeast fitness was determined as 0.562.
On to U2C A37G G39A, for which the yeast fitness is no more than 0.5.
Turning to U2G A14C C30U U54G C55A, the yeast fitness is no more than 0.5.
For the variant U2C C24G C29U C62G C66A, the yeast fitness was no more than 0.5.
The figure for U2C C61U A65G is 0.711.
As for U2C C24U G44C, the yeast fitness was no more than 0.5.
The figure for U2C U8G C49A C55U C66A A69C is no more than 0.5.
Take U2C A65C: the yeast fitness is 0.86.
The same measure for U2C C31A A70U: 0.76.
In the case of U2C U13C C22G U26A C31U A42C G50C U64A C66U G68C, the yeast fitness was no more than 0.5.
Turning to U2C A65G G68A A69C, the yeast fitness was 0.563.
With U2C C11G A37G G51C A57G, the yeast fitness was 0.632.
Turning to U2C G44A A70C, the yeast fitness amounted to 0.884.
The figure for U2C A20C G68A is 0.614; for U2C U13A G39C C60G it is no more than 0.5.
As for U2C A40C C66A, the yeast fitness is no more than 0.5.
In the case of U2C C60A C66U, the yeast fitness is 0.576.
Turning to U2C C29U G38C A43U U53G, the yeast fitness is no more than 0.5.
The same measure for U2A U32A A65U A69C: no more than 0.5; for U2C U28C A37U U53A: 0.547; for U2C C5A C24A: no more than 0.5.
As to U2C C24U G25C U26A A57G, the yeast fitness is 0.878.
Regarding U2C U7A C34U G44C, the yeast fitness is no more than 0.5.
The same measure for U2C C4U A37C G48A C60G A65U: no more than 0.5.
On to U2C A21U U54G, for which the yeast fitness is no more than 0.5.
Turning to U2C A57U C62U, the yeast fitness was 0.549.
In the case of U2C C24G U26A C31G, the yeast fitness stood at 0.639.
U2C C31A G38C G50A: the yeast fitness came out at 0.604.
Consider U2C C29A G44C C46G C62A, for which the yeast fitness is no more than 0.5.
The figure for U2C C30U C33U is 0.512.
For U2C C29A C34G A43U G52A, the yeast fitness worked out at 0.682.
With U2A U28C C49U C62G, the yeast fitness was no more than 0.5.
Regarding U2C A14G G18A U32A G44A A65C, the yeast fitness stood at 0.539.
On to U2C U47A U53A, for which the yeast fitness was no more than 0.5.
As to U2C U47A U64A, the yeast fitness was no more than 0.5.
In the case of U2C C33U A42G G44C, the yeast fitness was no more than 0.5.
Regarding U2C A14G C31G G58A, the yeast fitness is no more than 0.5.
For U2C U19A C24U G38A U54C C66A, the yeast fitness is no more than 0.5.
The figure for U2C G10C C24A C31U A36C A43C C55A is 0.546; for U2C G39U it is 0.819.
The same measure for U2C A14C U35C: no more than 0.5; for U2C U13C C61G: no more than 0.5.
U2C C24A C49A: the yeast fitness was no more than 0.5.
The same measure for U2C C22U A69C: 0.511.
The figure for U2C A14C G39A A57U is no more than 0.5.
Turning to U2C G25A A42U, the yeast fitness stood at 0.561.
For the variant U2G A15U C24G U53A U64A, the yeast fitness is no more than 0.5.
Regarding U2C U16C C27G G68A, the yeast fitness is no more than 0.5.
The same measure for U2C U28C C34U: no more than 0.5.
As for U2C G6A A42C C66U, the yeast fitness was no more than 0.5.
The figure for U2C C27G U28A A43U C61A C62U A65U A69C is no more than 0.5.
Take U2C C4U C62U: the yeast fitness came out at 0.698.
Take U2C U8A G38C C60A: the yeast fitness is no more than 0.5.
As to U2C U8G G23A C24G G44A, the yeast fitness was no more than 0.5.
For U2C U3A A14C C30U A40U C49U, the yeast fitness is no more than 0.5.
Turning to U2C C22G G51C A70G, the yeast fitness is no more than 0.5.
The figure for U2C G50C C60G is no more than 0.5; for U2C G6A C61G it is no more than 0.5; for U2C A15C C60A it is no more than 0.5.
Consider U2C C4A G17A C60G, for which the yeast fitness is no more than 0.5.
Regarding U2A U19C, the yeast fitness is 0.867.
On to U2C G63A, for which the yeast fitness was determined as 0.799.
With U2C G23A C24U A45U C60A, the yeast fitness was found to be 0.61.
On to U2C U35G A40C, for which the yeast fitness amounted to 0.587.
For U2C C29U, the yeast fitness amounted to 0.81.
As to U2C C29A, the yeast fitness worked out at 0.659.
With U2C C29G, the yeast fitness is 0.626.
The figure for U2C C27U is 0.881.
On to U2C C27G, for which the yeast fitness turned out to be 0.748.
On to U2C U26C C55A, for which the yeast fitness came out at 0.732.
Consider U2C U35C, for which the yeast fitness came out at 0.829.
The same measure for U2C C30A U47C A65C C66G: no more than 0.5; for U2C U3A A40C: no more than 0.5.
With U2C A37G C49G A57U G68C A70G, the yeast fitness is no more than 0.5.
For the variant U2C U47C G67C, the yeast fitness came out at 0.719.
In the case of U2A U54C, the yeast fitness came to 0.932.
The same measure for U2C U35A C60A: no more than 0.5; for U2A U28A A37C C66U: no more than 0.5.
Consider U2A U28C G39A G68A, for which the yeast fitness was no more than 0.5.
Take U2G A20C G38A C46A: the yeast fitness is no more than 0.5.
Consider U2C C4U A36G G44C, for which the yeast fitness was 0.615.
For U2C C4U U47A, the yeast fitness was found to be 0.525.
Regarding U2C G12C A40C, the yeast fitness was no more than 0.5.
As to U2C U19A, the yeast fitness was 0.845.
Turning to U2C C24U A57U, the yeast fitness was no more than 0.5.
Regarding U2G A15U C62A, the yeast fitness is 0.613.
With U2C C46G G63A A70U, the yeast fitness is no more than 0.5.
Turning to U2C A14G U47G, the yeast fitness was determined as 0.593.
The figure for U2C C11G C22G G56A G63A is no more than 0.5; for U2C G10C A40C G52C G67A it is no more than 0.5; for U2C A21U C30U it is no more than 0.5.
With U2C G6A G23A C27U A45C C60A, the yeast fitness was 0.605.
For the variant U2C G51C, the yeast fitness is 0.687.
Take U2C G51A: the yeast fitness came out at 0.822.
For the variant U2C C4A G18C G63A, the yeast fitness is 0.633.
For the variant U2C G12A C24A U28A A42C U47G C49G, the yeast fitness is 0.582.
The same measure for U2C U3C C34U G63A: no more than 0.5; for U2C G6A C31U C49U: 0.641.
U2C G39A G44A: the yeast fitness was 0.66.
The same measure for U2G A20C C27U C46A: 0.614.
Turning to U2C A42G, the yeast fitness is 0.821.
With U2C A42U, the yeast fitness came out at 0.937.
With U2C A42C, the yeast fitness turned out to be 0.914.
Turning to U2C G9C A69C, the yeast fitness worked out at 0.524.
The figure for U2C U7A C24A A37G A42U G48C U54A is no more than 0.5; for U2C U16C C27G C55U U59G it is no more than 0.5.
U2C A43G A57C A65U: the yeast fitness was no more than 0.5.
In the case of U2C G18A G25A, the yeast fitness is 0.599.
Regarding U2C A20U G38C, the yeast fitness was no more than 0.5.
As for U2C U26G, the yeast fitness was 0.997.
Turning to U2C A40C A69C, the yeast fitness worked out at 0.633.
The same measure for U2C G23C C31G C33U A42G G52C A70G: no more than 0.5; for U2C U16A G67C: 0.644.
Consider U2C C11U A21C U26C C49U A57U, for which the yeast fitness was no more than 0.5.
The figure for U2C C4A U8C G18C U35C G63A is no more than 0.5; for U2A U19A A20C U26A A43G it is no more than 0.5; for U2C C27U A43G G56A it is no more than 0.5.
Turning to U2A U47G C66U, the yeast fitness was no more than 0.5.
As to U2C G58A G68C, the yeast fitness is 0.645.
Take U2C G25C A36U G38A: the yeast fitness is no more than 0.5.
Turning to U2C C11U G12A A15G, the yeast fitness is no more than 0.5.
U2C C66U: the yeast fitness turned out to be 0.968.
Take U2A U32C A57G: the yeast fitness was found to be 0.652.
Regarding U2C A37U U53A, the yeast fitness amounted to 0.727.
Consider U2C C11G C22G, for which the yeast fitness was no more than 0.5.
U2C A14G G18A U32A U59A: the yeast fitness was no more than 0.5.
Regarding U2C U28A, the yeast fitness came out at 0.563.
Consider U2C U28C, for which the yeast fitness turned out to be 0.912.
Turning to U2C C4U A70C, the yeast fitness came out at 0.733.
The same measure for U2C A15U A20U A69U: no more than 0.5.
As for U2C G18A G25A C66U, the yeast fitness was no more than 0.5.
With U2C A14U, the yeast fitness was found to be 0.764.
U2C A43U G44C: the yeast fitness was no more than 0.5.
Consider U2C U19A U26A C29A C46G U54A, for which the yeast fitness was no more than 0.5.
On to U2C C27U C46U G48A, for which the yeast fitness was 0.636.
For U2C G25A A42U C55G, the yeast fitness is no more than 0.5.
Regarding U2C G12A A15G A43U C62G, the yeast fitness was no more than 0.5.
Consider U2C C5A C29G G48A A69U, for which the yeast fitness is no more than 0.5.
For the variant U2A U19G A65U, the yeast fitness was found to be 0.644.
For U2C C61U G68A, the yeast fitness is no more than 0.5.
In the case of U2C C11U G56C C62U, the yeast fitness is no more than 0.5.
The figure for U2A U28A C55G is no more than 0.5; for U2C A40C A42U C49G C66G it is no more than 0.5.
For U2C A14U C29U, the yeast fitness amounted to 0.626.
In the case of U2C U16C C22A U35A A45C, the yeast fitness is no more than 0.5.
Regarding U2C C24A C33A C46U, the yeast fitness was no more than 0.5.
The same measure for U2A U28A A37C G58C A69G: no more than 0.5; for U2C U13C: 0.991; for U2C A70G: 0.945.
For the variant U2A U53G, the yeast fitness is no more than 0.5.
For U2G A14C A42C, the yeast fitness was no more than 0.5.
As to U2C C24U A70C, the yeast fitness is 0.708.
The figure for U2C C4A U28C G44C is 0.601.
Turning to U2C A57U C62U U64C, the yeast fitness was no more than 0.5.
The same measure for U2C G23C C55G: 0.553; for U2C U19G A69C: 0.543; for U2C G10C A21G: no more than 0.5.
The same measure for U2A U28C G41C U54A G67U: no more than 0.5; for U2C G17A A37C: 0.791.
In the case of U2C A14U A15G C30U C34U G51C C55U, the yeast fitness was 0.596.
Turning to U2C U28G A43U G56C A57U G67A, the yeast fitness is no more than 0.5.
For U2C C11A C34G G51A, the yeast fitness is no more than 0.5.
Consider U2A U26A, for which the yeast fitness worked out at 1.06.
The same measure for U2C G10A U54A C62U C66A: no more than 0.5; for U2C U53A: 0.7; for U2C G9U C61G: no more than 0.5.
